In assay [1] the test system is MCF-7 breast cancer cells. In words: MTT cytotoxicity assay, MCF-7. It counts as cell-based. The following applies: Homo sapiens, MCF7, 72 h, read-out: IC50 cytotoxicity against MCF-7 cells. A digest of the protocol: (§1)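 MTT assay: cells cultured at 37 °C in 5% CO2 with 10% FBS and penicillin/streptomycin, HeLa in DMEM and MCF-7 in RPMI 1640. Seeded at 5,000 cells/well and left to adhere 24 h, then exposed 72 h to 0.1, 1, 10 and 100 µM test compound, diluted from 10 mM DMSO stocks in medium. MTT (5 mg/mL) added for 3 h, formazan dissolved in DMSO, absorbance read. Blank-corrected % survival taken relative to untreated cells; IC50 calculated; mean ± SD, n = 3; doxorubicin as positive control.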

Another assay relates to HeLa cells. In words: MTT cytotoxicity assay, HeLa. It counts as cell-based. The following applies: Homo sapiens, 72 h, read-out: IC50 cytotoxicity against HeLa cells. A digest of the protocol:
as §1

The test system of assay [2] is Hsp90 protein level in MCF-7 cells. In words: Hsp90 protein level assay. It is filed as cell-based, human. The following applies: 10 µM, control (untreated) cells 5.54 ng/mL. In short, it runs like this: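 Sandwich ELISA kit quantifying intracellular Hsp90 in MCF-7 cells against untreated cells. Standards and samples incubated 2 h at 37 °C, then biotinylated antibody 1 h at 37 °C, three washes, HRP-avidin 1 h at 37 °C, washes, TMB 15–30 min at 37 °C. Stop solution added and absorbance read at 450 nm. Experiment run in triplicate (n = 3); significance set at p < 0.05.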

As usually defined, the IC50 is the point on the concentration scale where inhibition reaches its midpoint. `C=CCNC1=C2C[C@@H](C)C[C@H](OC)[C@H](O)[C@@H](C)/C=C(\C)[C@H](OC(N)=O)[C@@H](OC)/C=C\C=C(/C)C(=O)NC(=CC1=O)C2=O` [17-AAG, Tanespimycin, reference compound]: the IC50 in assay [1] stood at 0.1 µM.
As for `COc1ccc(-c2noc(N)c2C#N)c(OC)c1` [compound 1, 5-amino-(2,4-dimethoxyphenyl) isoxazole-4-carbonitrile], the IC50 in the assay on HeLa cells amounted to 7.91 µM; in assay [1] it was 0.31 µM. For the same compound, the “Hsp90 protein level after treatment” value in assay [2] turned out to be 4.85 ng/mL.
As for `COc1ccc(-c2noc(NC(=O)c3ccccc3)c2C#N)c(OC)c1` [compound 2, N-(4-cyano-3(2,4-dimethoxyphenyl)isoxazol-5-yl) benzamide], the IC50 with HeLa cells is above 100 µM; in assay [1], at least 100 µM.
The like results for `COc1ccc(-c2noc(NC(=O)c3ccc(Cl)cc3)c2C#N)c(OC)c1` [compound 3, N-(4-cyano-3-(2,4-dimethoxyphenyl)isoxazol-5-yl)-4-chlorobenzamide] were, in that order, 3.61 µM and 68.3 µM.
Take `COc1ccc(-c2noc(NC(=O)c3ccc(C(F)(F)F)cc3)c2C#N)c(OC)c1` [compound 4, N-(4-cyano-3-(2,4-dimethoxyphenyl)isoxazol-5-yl)-4-(trifluoromethyl)benzamide]: the IC50 in the assay with HeLa cells came out at 19.4 µM; in assay [1], 50.6 µM. Moreover, in assay [2], the “Hsp90 protein level after treatment” value stood at 2.81 ng/mL.
Regarding `COc1ccc(-c2noc(NC(=O)c3ccc(F)cc3)c2C#N)c(OC)c1` [compound 8, N-(4-cyano-3(2,4-dimethoxyphenyl)isoxazol-5-yl)-4-fluorobenzamide], the IC50 in the assay with HeLa cells is 31.9 µM; in assay [1] it was 54.1 µM.

The values are drawn from article PMC11564562 (Scientific Reports, 2024).
